Experimental data reported in ChEMBL document CHEMBL1149276, “Inhibition of Streptococcus suis adhesion by dendritic galabiose compounds at low nanomolar concentration” (J Med Chem, 2004).
≈ marks a conversion by molar mass, not a printed value.

Columns and labels:
Streptococcus suis [1] = assay: Relative potency against Streptococcus suis 628 mediated hemagglutinination of human erythrocytes measured as IC50 for monovalent galobiose compound to the multivalent compound; type: functional
In short: (§1)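 Hemagglutination MIC read-out. Bacteria (THY broth, 37 °C, static) were preincubated 5 min at room temperature with twofold inhibitor dilutions. Sialidase-treated 5% human erythrocytes were added and agglutination was scored visually after 1 h on ice. Potency is expressed relative to the monovalent reference galabioside.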

Streptococcus suis [2] = assay: Relative potency against Streptococcus suis 836 mediated hemagglutinination of human erythrocytes measured as IC50 for monovalent galobiose compound to the multivalent compound; type: functional; in short: as §1
Streptococcus suis [3] = assay: Inhibition of Streptococcus suis 628 mediated hemagglutinination of human erythrocytes; type: functional
In short: (§2)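 S. suis grown in THY broth at 37 °C without shaking. Twofold dilutions of galabiose compound were preincubated with equal volumes of bacteria for 5 min at room temperature. Then 5% sialidase-treated human erythrocytes were added. After 1 h on ice, agglutination was scored visually. MIC was taken as the lowest concentration giving complete inhibition.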

Streptococcus suis [4] = assay: Inhibition of Streptococcus suis 628 binding to pigeon ovomucoid by surface plasmon resonance assay; type: functional, organism-based
In short: (§3)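 SPR competition format. S. suis was cultured in THY broth at 37 °C without shaking. Bacteria were incubated 5 min with inhibitor dilutions in HBS-P buffer, then injected over the sensor chip. The surface was regenerated with 10 mM NaOH between injections. Data from repeated experiments were normalized 0–100 to build inhibition curves. Line 7 expresses potency relative to the monovalent reference.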

Streptococcus suis [5] = assay: Inhibition of Streptococcus suis 836 mediated hemagglutinination of human erythrocytes; type: functional; in short: as §2
Streptococcus suis [6] = assay: Relative potency for against treptococcus suis 628 binding to pigeon ovomucoid by surface plasmon resonance assay measured as IC50 for monovalent galobiose compound to the multivalent compound; type: functional; in short: as §3
Streptococcus suis [7] = assay: Inhibition of Streptococcus suis 628 binding to pigeon ovomucoid by ELISA; type: functional, organism-based

O=C(CCN(CCNC(=O)CCN(CCC(=O)NCCN(CCC(=O)NCCNC(=O)COCC(=O)NCCCO[C@@H]1O[C@H](CO)[C@H](O[C@H]2O[C@H](CO)[C@H](O)[C@H](O)[C@H]2O)[C@H](O)[C@H]1O)CCC(=O)NCCNC(=O)COCC(=O)NCCCO[C@@H]1O[C@H](CO)[C@H](O[C@H]2O[C@H](CO)[C@H](O)[C@H](O)[C@H]2O)[C@H](O)[C@H]1O)CCN(CCC(=O)NCCN(CCC(=O)NCCNC(=O)COCC(=O)NCCCO[C@@H]1O[C@H](CO)[C@H](O[C@H]2O[C@H](CO)[C@H](O)[C@H](O)[C@H]2O)[C@H](O)[C@H]1O)CCC(=O)NCCNC(=O)COCC(=O)NCCCO[C@@H]1O[C@H](CO)[C@H](O[C@H]2O[C@H](CO)[C@H](O)[C@H](O)[C@H]2O)[C@H](O)[C@H]1O)CCC(=O)NCCN(CCC(=O)NCCNC(=O)COCC(=O)NCCCO[C@@H]1O[C@H](CO)[C@H](O[C@H]2O[C@H](CO)[C@H](O)[C@H](O)[C@H]2O)[C@H](O)[C@H]1O)CCC(=O)NCCNC(=O)COCC(=O)NCCCO[C@@H]1O[C@H](CO)[C@H](O[C@H]2O[C@H](CO)[C@H](O)[C@H](O)[C@H]2O)[C@H](O)[C@H]1O)CCC(=O)NCCNC(=O)COCC(=O)NCCCO[C@@H]1O[C@H](CO)[C@H](O[C@H]2O[C@H](CO)[C@H](O)[C@H](O)[C@H]2O)[C@H](O)[C@H]1O)NCCNC(=O)COCC(=O)NCCCO[C@@H]1O[C@H](CO)[C@H](O[C@H]2O[C@H](CO)[C@H](O)[C@H](O)[C@H]2O)[C@H](O)[C@H]1O
Ratio IC50 (Streptococcus suis [1]): 3000 | Ratio IC50 (Streptococcus suis [2]): 800 | MIC (Streptococcus suis [3]): 0.0003 µM (≈ 0.00162 µg/mL) | IC50 (Streptococcus suis [4]): 7 nM | MIC (Streptococcus suis [5]): 0.002 µM (≈ 0.0108 µg/mL) | Ratio IC50 (Streptococcus suis [6]): 256

COC(=O)c1cccc(OCCNC(=O)COCC(=O)NCCCO[C@@H]2O[C@H](CO)[C@H](O[C@H]3O[C@H](CO)[C@H](O)[C@H](O)[C@H]3O)[C@H](O)[C@H]2O)c1
IC50 (Streptococcus suis [7]): 45000 nM | MIC (Streptococcus suis [3]): 0.9 µM (≈ 0.623 µg/mL) | IC50 (Streptococcus suis [4]): 1800 nM | MIC (Streptococcus suis [5]): 1.6 µM (≈ 1.11 µg/mL)

O=C(COCC(=O)NCCCO[C@@H]1O[C@H](CO)[C@H](O[C@H]2O[C@H](CO)[C@H](O)[C@H](O)[C@H]2O)[C@H](O)[C@H]1O)NCC#Cc1cccc(C#CCNC(=O)COCC(=O)NCCCO[C@@H]2O[C@H](CO)[C@H](O[C@H]3O[C@H](CO)[C@H](O)[C@H](O)[C@H]3O)[C@H](O)[C@H]2O)c1
Ratio IC50 (Streptococcus suis [1]): 225 | Ratio IC50 (Streptococcus suis [2]): 32 | MIC (Streptococcus suis [3]): 0.004 µM (≈ 0.00472 µg/mL) | IC50 (Streptococcus suis [4]): 293 nM | MIC (Streptococcus suis [5]): 0.05 µM (≈ 0.059 µg/mL) | Ratio IC50 (Streptococcus suis [6]): 6

O=C(COCC(=O)NCCCO[C@@H]1O[C@H](CO)[C@H](O[C@H]2O[C@H](CO)[C@H](O)[C@H](O)[C@H]2O)[C@H](O)[C@H]1O)NCC#Cc1ccc(C#CCNC(=O)COCC(=O)NCCCO[C@@H]2O[C@H](CO)[C@H](O[C@H]3O[C@H](CO)[C@H](O)[C@H](O)[C@H]3O)[C@H](O)[C@H]2O)cc1
Ratio IC50 (Streptococcus suis [1]): 128 | Ratio IC50 (Streptococcus suis [2]): 18 | MIC (Streptococcus suis [3]): 0.007 µM (≈ 0.00825 µg/mL) | IC50 (Streptococcus suis [4]): 309 nM | MIC (Streptococcus suis [5]): 0.09 µM (≈ 0.106 µg/mL) | Ratio IC50 (Streptococcus suis [6]): 6

COC(=O)c1cc(OCCNC(=O)c2cc(OCCNC(=O)COCC(=O)NCCCO[C@@H]3O[C@H](CO)[C@H](O[C@H]4O[C@H](CO)[C@H](O)[C@H](O)[C@H]4O)[C@H](O)[C@H]3O)cc(OCCNC(=O)COCC(=O)NCCCO[C@@H]3O[C@H](CO)[C@H](O[C@H]4O[C@H](CO)[C@H](O)[C@H](O)[C@H]4O)[C@H](O)[C@H]3O)c2)cc(OCCNC(=O)c2cc(OCCNC(=O)COCC(=O)NCCCO[C@@H]3O[C@H](CO)[C@H](O[C@H]4O[C@H](CO)[C@H](O)[C@H](O)[C@H]4O)[C@H](O)[C@H]3O)cc(OCCNC(=O)COCC(=O)NCCCO[C@@H]3O[C@H](CO)[C@H](O[C@H]4O[C@H](CO)[C@H](O)[C@H](O)[C@H]4O)[C@H](O)[C@H]3O)c2)c1
Ratio IC50 (Streptococcus suis [1]): 450 | Ratio IC50 (Streptococcus suis [2]): 40 | MIC (Streptococcus suis [3]): 0.002 µM (≈ 0.00538 µg/mL) | IC50 (Streptococcus suis [4]): 7 nM | MIC (Streptococcus suis [5]): 0.04 µM (≈ 0.108 µg/mL) | Ratio IC50 (Streptococcus suis [6]): 256

COC(=O)c1cc(OCCNC(=O)COCC(=O)NCCCOCCOCCOCCCNC(=O)COCC(=O)NCCCO[C@@H]2O[C@H](CO)[C@H](O[C@H]3O[C@H](CO)[C@H](O)[C@H](O)[C@H]3O)[C@H](O)[C@H]2O)cc(OCCNC(=O)COCC(=O)NCCCOCCOCCOCCCNC(=O)COCC(=O)NCCCO[C@@H]2O[C@H](CO)[C@H](O[C@H]3O[C@H](CO)[C@H](O)[C@H](O)[C@H]3O)[C@H](O)[C@H]2O)c1
Ratio IC50 (Streptococcus suis [1]): 100 | Ratio IC50 (Streptococcus suis [2]): 16 | MIC (Streptococcus suis [3]): 0.009 µM (≈ 0.017 µg/mL) | IC50 (Streptococcus suis [4]): 156 nM | MIC (Streptococcus suis [5]): 0.1 µM (≈ 0.189 µg/mL) | Ratio IC50 (Streptococcus suis [6]): 12

COC(=O)c1cc(OCCNC(=O)COCC(=O)NCCCO[C@@H]2O[C@H](CO)[C@H](O[C@H]3O[C@H](CO)[C@H](O)[C@H](O)[C@H]3O)[C@H](O)[C@H]2O)cc(OCCNC(=O)COCC(=O)NCCCO[C@@H]2O[C@H](CO)[C@H](O[C@H]3O[C@H](CO)[C@H](O)[C@H](O)[C@H]3O)[C@H](O)[C@H]2O)c1
Ratio IC50 (Streptococcus suis [1]): 150 | Ratio IC50 (Streptococcus suis [2]): 22 | MIC (Streptococcus suis [3]): 0.006 µM (≈ 0.0075 µg/mL) | IC50 (Streptococcus suis [4]): 235 nM | MIC (Streptococcus suis [5]): 0.07 µM (≈ 0.0874 µg/mL) | Ratio IC50 (Streptococcus suis [6]): 8
